pIC50: −log10 of the molar value. Active and inactive are the calls of the source. The calls are words filed in the database; no cut-off is given here.
Columns and labels:
[1] = tested on: MDA-MB-468; assay: Antiproliferative activity against human MDA-MB-468 cells after 48 hrs by SRB assay; format: functional, cell-based; settings: MDA-MB-468, 48 h
Outline: (§1)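 SRB assay: 5,000-10,000 cells/well plated, 24 h at 37 °C/5% CO2 before drug; seven concentrations from 100 μM down (two- to ten-fold serial dilutions, DMSO ≤0.1% final) for 48 h; TCA fixation (10% final, 60 min, 4 °C), 0.4% SRB in 1% acetic acid, solubilized in 10 mM Tris base, absorbance 515-564 nm; growth = (Ti−Tz)/(C−Tz)×100; IC50 from sigmoidal variable-slope fit; triplicates, ≥2 independent experiments.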

[2] = tested on: MDA-MB-231; assay: Antiproliferative activity against human MDA-MB-231 cells after 48 hrs by SRB assay; format: functional, cell-based; settings: MDA-MB-231, 48 h; outline: as §1
[3] = tested on: MCF7; assay: Anticlonogenic activity against human MCF7 cells at 0.39 to 1.5 uM after 12 hrs by crystal violet staining based assay; format: functional, cell-based
Outline: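 Clonogenic assay: 1000 cells/well seeded, treated after overnight attachment for 12 h, then medium replaced and cells grown until control colonies were large enough; colonies stained with crystal violet.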

[4] = tested on: MCF7; assay: Antiproliferative activity against human MCF7 cells assessed as compound concentration required to show complete inhibition of cell viability up to 96 hrs by SRB assay; format: functional
[5] = tested on: BT-20; assay: Antiproliferative activity against human BT20 cells assessed as compound concentration required to show complete inhibition of cell viability up to 96 hrs by SRB assay; format: functional
[6] = tested on: CAMA-1; assay: Antiproliferative activity against human CAMA1 cells assessed as compound concentration required to show complete inhibition of cell viability up to 96 hrs by SRB assay; format: functional
[7] = tested on: PC-3; assay: Antiproliferative activity against human PC3 cells assessed as compound concentration required to show complete inhibition of cell viability up to 96 hrs by SRB assay; format: functional
[8] = tested on: MCF-10A; assay: Antiproliferative activity against human MCF10A cells assessed as compound concentration required to show complete inhibition of cell viability up to 96 hrs by SRB assay; format: cell-based
[9] = tested on: 184B5; assay: Antiproliferative activity against human 184B5 cells assessed as compound concentration required to show complete inhibition of cell viability up to 96 hrs by SRB assay; format: cell-based; settings: 184b5, 96 h
[10] = tested on: 184B5; assay: Antiproliferative activity against human 184B5 cells at 1 to 2 uM up to 96 hrs by SRB assay; format: cell-based; settings: 184b5, 96 h
[11] = tested on: MCF7; assay: Cell cycle arrest in human MCF7 cells assessed as accumulation at sub-G1 phase at 2 uM after 48 hrs by propidium iodide staining based flow cytometry; format: functional
Outline: (§2)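 MCF7, MDA-MB231 and non-cancer 184B5 breast cells exposed to 2 μM for 48 h, then cell-cycle analysis by flow cytometry; duplicates, repeated three times.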

[12] = tested on: 184B5; assay: Cell cycle arrest in human 184B5 cells at 2 uM after 48 hrs by propidium iodide staining based flow cytometry; settings: 184b5, 48 h; outline: as §2
[13] = tested on: MCF7; assay: Cell cycle arrest in human MCF7 cells assessed as DNA content at 2 uM after 24 hrs by BrdU incorporation assay (reference value: 32.9%); format: functional
[14] = tested on: MCF7; assay: Upregulation of Cyclin-E protein expression in human MCF7 cells at 2 uM after 12 to 24 hrs by Western blot method; format: functional, cell-based
[15] = tested on: MCF7; assay: Downregulation of Cyclin-B protein expression in human MCF7 cells at 2 uM after 24 to 72 hrs by Western blot method; format: functional, cell-based
[16] = tested on: MCF7; assay: Downregulation of Cyclin-A protein expression in human MCF7 cells at 2 uM after 24 to 72 hrs by Western blot method; format: functional, cell-based
[17] = target: Serine/threonine-protein kinase mTOR (Homo sapiens) (UniProt P42345); assay: Inhibition of mTOR pathway in human MCF7 cells assessed as reduction in S6K phosphorylation at Ser371 residue at 2 uM after 6 to 24 hrs by Western blot method; format: cell-based
[18] = target: Serine/threonine-protein kinase mTOR (Homo sapiens) (UniProt P42345); assay: Inhibition of mTOR pathway in human MCF7 cells assessed as reduction in 4EBP1 phosphorylation at Thr37/Thr46 residues at 2 uM after 6 hrs by Western blot method; format: cell-based
[19] = Selectivity index, ratio of compound concentration for cell killing activity in human MCF10A cells to compound concentration for cell killing activity in human BT20 cells; format: toxicity, cell-based; settings: MCF10A cells versus BT20 cells, read-out: Selectivity Index
[20] = Selectivity index, ratio of compound concentration for cell killing activity in human MCF10A cells to compound concentration for cell killing activity in human SK-BR-3 cells; format: toxicity, cell-based; settings: MCF10A cells versus SK-BR-3 cells, read-out: Selectivity Index
[21] = Selectivity index, ratio of compound concentration for cell killing activity in human MCF10A cells to compound concentration for cell killing activity in human MDA-MB-468 cells; format: toxicity, cell-based; settings: MCF10A cells versus MDA-MB-468 cells, read-out: Selectivity Index
[22] = Selectivity index, ratio of compound concentration for cell killing activity in human MCF10A cells to compound concentration for cell killing activity in human PC3 cells; format: toxicity, cell-based; settings: MCF10A cells versus PC3 cells, read-out: Selectivity Index
[23] = Selectivity index, ratio of compound concentration for cell killing activity in human MCF10A cells to compound concentration for cell killing activity in human A549 cells; format: toxicity, cell-based; settings: MCF10A cells versus A549 cells, read-out: Selectivity Index
[24] = Selectivity index, ratio of compound concentration for cell killing activity in human MCF10A cells to compound concentration for cell killing activity in human NCI-H1975 cells; format: toxicity, cell-based; settings: MCF10A cells versus NCI-H1975 cells, read-out: Selectivity Index
[25] = Selectivity index, ratio of compound concentration for cell killing activity in human 184B5 cells to compound concentration for cell killing activity in human BT20 cells; format: toxicity, cell-based; settings: 184B5 cells versus BT20 cells, read-out: Selectivity Index
[26] = Selectivity index, ratio of compound concentration for cell killing activity in human 184B5 cells to compound concentration for cell killing activity in human SK-BR-3 cells; format: toxicity, cell-based; settings: 184B5 cells versus SK-BR-3 cells, read-out: Selectivity Index
[27] = Selectivity index, ratio of compound concentration for cell killing activity in human 184B5 cells to compound concentration for cell killing activity in human MDA-MB-453 cells; format: toxicity, cell-based; settings: 184B5 cells versus MDA-MB-453 cells, read-out: Selectivity Index
[28] = Selectivity index, ratio of compound concentration for cell killing activity in human 184B5 cells to compound concentration for cell killing activity in human MDA-MB-231 cells; format: toxicity, cell-based; settings: 184B5 cells versus MDA-MB-231 cells, read-out: Selectivity Index
[29] = Selectivity index, ratio of compound concentration for cell killing activity in human 184B5 cells to compound concentration for cell killing activity in human MDA-MB-468 cells; format: toxicity, cell-based; settings: 184B5 cells versus MDA-MB-468 cells, read-out: Selectivity Index
[30] = Selectivity index, ratio of compound concentration for cell killing activity in human 184B5 cells to compound concentration for cell killing activity in human A549 cells; format: toxicity, cell-based; settings: 184B5 cells versus A549 cells, read-out: Selectivity Index
[31] = Selectivity index, ratio of compound concentration for cell killing activity in human 184B5 cells to compound concentration for cell killing activity in human NCI-H1975 cells; format: toxicity, cell-based; settings: 184B5 cells versus NCI-H1975 cells, read-out: Selectivity Index

**Q.** With `COc1ccc2nc3cc(Cl)ccc3c(NCCCN3C(=O)CCSC3c3cccs3)c2c1` (stereo unspecified) as the compound, how does the pIC50 [1] read?
**A.** 5.76

**Q.** And the pIC50 [2]?
**A.** 5.55

**Q.** And the Activity [3]?
**A.** Active

**Q.** What about the Activity [4] of the same compound?
**A.** 1 µM

**Q.** What about the Activity [5] of the same compound?
**A.** 1 µM

**Q.** And the Activity [6]?
**A.** 2 µM

**Q.** What about the Activity [7] of the same compound?
**A.** 2 µM

**Q.** What about the Activity [8] of the same compound?
**A.** > 6 µM

**Q.** And the Activity [9]?
**A.** 6 µM

**Q.** And the Activity [10]?
**A.** Non-Toxic

**Q.** And the Activity [11]?
**A.** Active

**Q.** What about the Activity [12] of the same compound?
**A.** Non-Toxic

**Q.** And the Activity [13]?
**A.** 0.7%

**Q.** What about the Activity [14] of the same compound?
**A.** Active

**Q.** What about the Activity [15] of the same compound?
**A.** Active

**Q.** And the Activity [16]?
**A.** Active

**Q.** What about the inhibition [17] of the same compound?
**A.** inactive

**Q.** And the inhibition [18]?
**A.** Active

**Q.** What about the selectivity ratio [19] of the same compound?
**A.** 3 to 6

**Q.** And the selectivity ratio [20]?
**A.** 3 to 6

**Q.** What about the selectivity ratio [21] of the same compound?
**A.** 3 to 6

**Q.** What about the selectivity ratio [22] of the same compound?
**A.** 3 to 6

**Q.** What about the selectivity ratio [23] of the same compound?
**A.** 3 to 6

**Q.** What about the selectivity ratio [24] of the same compound?
**A.** 3 to 6

**Q.** What about the selectivity ratio [25] of the same compound?
**A.** 3 to 6

**Q.** And the selectivity ratio [26]?
**A.** 3 to 6

**Q.** And the selectivity ratio [27]?
**A.** 3 to 6

**Q.** What about the selectivity ratio [28] of the same compound?
**A.** 3 to 6

**Q.** What about the selectivity ratio [29] of the same compound?
**A.** 3 to 6

**Q.** And the selectivity ratio [30]?
**A.** 3 to 6

**Q.** What about the selectivity ratio [31] of the same compound?
**A.** 3 to 6
